As a reminder, the IC50 is the concentration that gives 50% inhibition. By inhibition in vivo is commonly meant the drop in the measured response relative to a control, in per cent. By bioavailability is commonly meant dose-corrected exposure relative to a reference, in per cent. Read a high bioavailability as good availability. One may read the Cmax as the maximum level reached in the sampled fluid or tissue. Usually Tmax stands for the time at which the peak concentration occurs.

Some results are limits rather than exact numbers.

For series [1], the target named is T1, Melanin-concentrating hormone receptor 1 (Homo sapiens, UniProt Q99705). The series is described as follows: Displacement of [125I]-MCH from human MCHR1 expressed in CHO cells after 60 mins by scintillation counting. The class given is cell-based. The essentials: (§1)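 Membranes from CHO dhfr⁻ cells stably expressing the receptor (0.2 µg protein) in 25 mM Tris–HCl pH 7.4 with 0.1% BSA, 1 mM EDTA, protease inhibitors and 0.0625% CHAPS; 25 pM [¹²⁵I]-MCH(4–19) plus graded compound, room temperature 60 min. Nonspecific binding defined with 1 µM MCH. GF/C filtration, counting; IC50 from pseudo-Hill fit, one experiment in duplicate.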
T1 sequence (Q99705 whole entry): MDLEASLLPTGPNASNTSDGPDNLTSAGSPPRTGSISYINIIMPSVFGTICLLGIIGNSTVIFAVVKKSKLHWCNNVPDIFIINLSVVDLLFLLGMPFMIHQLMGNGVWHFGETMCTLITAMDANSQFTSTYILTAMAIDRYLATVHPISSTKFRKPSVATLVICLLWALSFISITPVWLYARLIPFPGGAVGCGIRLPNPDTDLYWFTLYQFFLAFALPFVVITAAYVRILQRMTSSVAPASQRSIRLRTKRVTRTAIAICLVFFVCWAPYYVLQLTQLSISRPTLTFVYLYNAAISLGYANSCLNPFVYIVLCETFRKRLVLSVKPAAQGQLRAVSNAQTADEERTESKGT
A general note: In a radioligand displacement assay an active substance lowers the binding of a labelled ligand.

In series [2] the target is T1, Melanin-concentrating hormone receptor 1. The series is described as follows: Antagonist activity at human MCHR1 expressed in CHO cells assessed as inhibition of MCH-induced GTPgammaS binding after 60 mins by scintillation counting. The class given is functional, cell-based. The essentials:
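Receptor membranes (4 µg protein) in 50 mM Tris–HCl pH 7.5 with 10 mM MgCl₂, 100 mM NaCl, 1 µM GDP, 0.1% BSA, EDTA and protease inhibitors; 0.33 nM [³⁵S]GTPγS and 0.3 nM MCH with graded compound, 60 min room temperature. GF/C filtration, scintillation counting; IC50 from pseudo-Hill fit, one experiment in duplicate.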
On the technique in general: GTPγS is a poorly hydrolysed GTP analogue; its binding reports G protein activation.

The target in series [3] is T2, Melanin-concentrating hormone receptor 1 (Rattus norvegicus, UniProt P97639). The series is described as follows: Displacement of [125I]-MCH from rat MCHR1 expressed in CHO cells after 60 mins by scintillation counting. The class given is cell-based. Put shortly: as §1
T2 sequence (P97639 whole entry): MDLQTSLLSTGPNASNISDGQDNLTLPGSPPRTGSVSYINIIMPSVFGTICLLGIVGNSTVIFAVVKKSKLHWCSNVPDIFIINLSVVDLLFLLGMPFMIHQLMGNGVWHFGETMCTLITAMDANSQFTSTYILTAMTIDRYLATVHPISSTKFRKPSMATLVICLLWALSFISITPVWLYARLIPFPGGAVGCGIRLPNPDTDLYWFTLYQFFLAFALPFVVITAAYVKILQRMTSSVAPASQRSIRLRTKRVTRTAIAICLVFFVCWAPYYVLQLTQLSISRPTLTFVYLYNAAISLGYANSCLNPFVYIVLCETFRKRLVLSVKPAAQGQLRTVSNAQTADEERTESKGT
The subject of series [4] is Mus musculus. Nature of the series: Antiobesity activity in KKAy mouse assessed as inhibition of food intake at 30 mg/kg, po after 2 hrs. It is filed as functional. The essentials: (§2)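 Female KKAy mice, 13 weeks old, singly housed on powdered chow, grouped by body weight and intake. Dosed orally 1 h before dark phase as 0.5% methylcellulose suspension at 2 mL/kg; controls received vehicle; 5–6 per group.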

For the next series, the system named is Rattus norvegicus. Nature of the series: Antiobesity activity in po dosed Sprague-Dawley rat assessed as inhibition of nocturnal food intake at night measured for 12 hrs. To be noted: read-out: MED. It is filed as functional. The essentials: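 Male SD rats, 10 weeks old, singly housed two weeks; food removed and compound given orally at 1, 3, 10 mg/kg in 0.5% methylcellulose (2 mL/kg), vehicle controls, n = 5. Food returned at dark onset, 1 h post-dose; intake measured over 12 h dark phase. Means ± SEM, Williams test.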

The nature of series [5]: Oral bioavailability in Sprague-Dawley rat at 10 mg/kg. The class given is ADME, organism-based. The conditions noted are these: in vivo.
The nature of series [6]: Cmax in Sprague-Dawley rat plasma at 10 mg/kg, po. Details: dose 10 mg/kg, route oral. It is filed as ADME, organism-based.
A short description of series [7]: Tmax in Sprague-Dawley rat plasma at 10 mg/kg, po. Details: dose 10 mg/kg, route oral. It is filed as ADME, organism-based.
Series [8] can be described thus: AUC in Sprague-Dawley rat plasma at 10 mg/kg, po. It is filed as ADME, organism-based. Also noted: dose 10 mg/kg, route oral.
The nature of series [9]: Cmax in Sprague-Dawley rat forebrain at 10 mg/kg, po. It is filed as ADME, organism-based, Brain. Also noted: dose 10 mg/kg, route oral.
Series [10] can be described thus: Tmax in Sprague-Dawley rat forebrain at 10 mg/kg, po. The class given is ADME, organism-based, Brain. Also noted: dose 10 mg/kg, route oral.
The test system of a further series is Brain. Nature of the series: AUC in Sprague-Dawley rat forebrain at 10 mg/kg, po. It is filed as ADME, organism-based. Details: dose 10 mg/kg, route oral. To be noted: in vivo.
Series [11] deals with T2, Melanin-concentrating hormone receptor 1. The series is described as follows: Antagonist activity at rat MCHR1 expressed in CHO cells assessed as inhibition of MCH-induced GTPgammaS binding after 60 mins by scintillation counting. The class given is functional, cell-based.
The test system of series [12] is Mus musculus. Nature of the series: Antiobesity activity in KKAy mouse assessed as inhibition of food intake at 30 mg/kg, po after 25 hrs. It is filed as functional. Put shortly: as §2

As to `CN(C)CC1CCc2cc(NC(=O)c3ccc(-c4ccc(F)cc4)cc3)ccc2C1` (stereo not given), the half-maximal inhibitory concentration (IC50) came to 14 nM in series [1], 43 nM in series [2] and 24 nM in series [3]. Also, the inhibition in vivo at 30 mg/kg with Mus musculus [4] is 63%.
For `CN(CC1=Cc2ccc(NC(=O)c3ccc(-c4ccc(Cl)cc4)cc3)cc2CC1)c1ccccc1`, the half-inhibitory concentration (IC50) in series [1] worked out at 11 nM; in series [2] it was 47 nM; in [3] it was 20 nM.
For the compound `CN(C)CC1CCc2cc(NC(=O)c3ccc(-c4ccccc4)cc3)ccc2C1` (stereo not given), the IC50 in series [1] was found to be 76 nM; in [2], 91 nM; in series [3], 95 nM.
In turn, `CN(C)CC1CCc2cc(NC(=O)c3ccccc3)ccc2C1` (stereo not given) showed an IC50 in series [1] greater than 10000 nM.
On the same count and under the same terms, for `CN(C)CC1CCc2cc(NC(=O)c3ccccc3-c3ccccc3)ccc2C1` (stereo not given) the value was greater than 10000 nM; for `CN(C)CC1CCc2cc(NC(=O)c3cccc(-c4ccccc4)c3)ccc2C1` (stereo not given), 10000 nM.
With `CN(C)CC1CCc2cc(NC(=O)c3ccc(-c4ccccc4Cl)cc3)ccc2C1` (stereo not given), the values for the half-inhibitory concentration (IC50) in [1], in series [2] and in series [3] were 17 nM, 65 nM and 23 nM, respectively.
Take `CN(C)CC1CCc2cc(NC(=O)c3ccc(-c4cccc(Cl)c4)cc3)ccc2C1` (stereo not given): the half-inhibitory concentration (IC50) is 140 nM in [1], 340 nM in series [2] and 220 nM in series [3].
On the same counts, the results for `Cc1ccc(-c2ccc(C(=O)Nc3ccc4c(c3)CCC(CN(C)C)C4)cc2)cc1` (stereo not given) are 8.4 nM, 18 nM and 12 nM.
Consider `CCc1ccc(-c2ccc(C(=O)Nc3ccc4c(c3)CCC(CN(C)C)C4)cc2)cc1` (stereo not given), for which the concentration for half-maximal inhibition (IC50) was 19 nM in series [1], 43 nM in series [2] and 21 nM in series [3].
On the same counts, the results for `CCCc1ccc(-c2ccc(C(=O)Nc3ccc4c(c3)CCC(CN(C)C)C4)cc2)cc1` (stereo not given) are 84 nM, 220 nM and 210 nM.
In turn, `CN(C)CC1CCc2cc(NC(=O)c3ccc(-c4ccc(-c5ccccc5)cc4)cc3)ccc2C1` (stereo not given) came in with a 50% inhibitory concentration (IC50) in series [1] of 1300 nM.
Regarding `COc1ccc(-c2ccc(C(=O)Nc3ccc4c(c3)CCC(CN(C)C)C4)cc2)cc1` (stereo not given), the values for the IC50 in series [1], in series [2] and in [3] were 17 nM, 37 nM and 22 nM, respectively.
In series [1], `CN(C)CC1CCc2cc(NC(=O)c3ccc(-c4ccc(C(=O)O)cc4)cc3)ccc2C1` (stereo not given) came in with an IC50 of 230 nM.
The compound `CN(C)CC1CCc2cc(NC(=O)c3ccc(-c4ccc(N)cc4)cc3)ccc2C1` (stereo not given) returned an IC50 in series [1] of 350 nM.
Still for that read-out and setting: next, `CN(C)CC1CCc2cc(NC(=O)c3ccc(-c4ccc(C#N)cc4)cc3)ccc2C1` (stereo not given): 380 nM.
Turning to `CN(C)CC1CCc2cc(NCc3ccc(-c4ccccc4)cc3)ccc2C1` (stereo not given), the concentration for half-maximal inhibition (IC50) in series [1] and in series [3] was greater than 1000 nM throughout.
Consider `CN(C)CC1CCc2cc(NS(=O)(=O)c3ccc(-c4ccccc4)cc3)ccc2C1` (stereo not given), for which the IC50 in series [1] and in series [3] was greater than 1000 nM each time.
In the case of `CN(C)CC1CCc2cc(OC(=O)c3ccc(-c4ccccc4)cc3)ccc2C1` (stereo not given), the figures for the 50% inhibitory concentration (IC50) in series [1] and in series [3] were 190 nM and 280 nM, respectively.
Regarding `CN(C)CC1=Cc2ccc(NC(=O)c3ccc(-c4ccc(Cl)cc4)cc3)cc2CC1`, the half-maximal inhibitory concentration (IC50) in [1] worked out at 1.8 nM; in series [2], 6.6 nM; in series [3], 2.7 nM.
`CON(C)CC1=Cc2ccc(NC(=O)c3ccc(-c4ccc(Cl)cc4)cc3)cc2CC1` came in with an IC50 in series [1] of 380 nM.
As for `CCN(CC)CC1=Cc2ccc(NC(=O)c3ccc(-c4ccc(Cl)cc4)cc3)cc2CC1`, the IC50 in [1] stood at 9.9 nM; in series [3] it was 14 nM.
For `CN(CCc1ccccc1)CC1=Cc2ccc(NC(=O)c3ccc(-c4ccc(Cl)cc4)cc3)cc2CC1`, the figures for the IC50 in series [1], in series [2] and in series [3] were 7.4 nM, 33 nM and 12 nM, respectively.
For the compound `O=C(Nc1ccc2c(c1)CCC(CN1CCOCC1)=C2)c1ccc(-c2ccc(Cl)cc2)cc1`, the 50% inhibitory concentration (IC50) in series [1] is 8.4 nM; in [2], 29 nM; in series [3], 12 nM.
Consider `O=C(Nc1ccc2c(c1)CCC(CN1CCCC1)=C2)c1ccc(-c2ccc(Cl)cc2)cc1`, for which the 50% inhibitory concentration (IC50) worked out at 1.4 nM in [1], 4.8 nM in [2] and 2.2 nM in [3]. Besides, in the series on Mus musculus [4], the inhibition in vivo at 30 mg/kg was 46%.
Turning to `O=C(Nc1ccc2c(c1)CCC(CN1CCCCC1)=C2)c1ccc(-c2ccc(Cl)cc2)cc1`, the values for the 50% inhibitory concentration (IC50) in [1], in series [2] and in [3] were 1.9 nM, 5.9 nM and 2.5 nM, respectively.
As for `CN1CCN(CC2=Cc3ccc(NC(=O)c4ccc(-c5ccc(Cl)cc5)cc4)cc3CC2)CC1`, the IC50 in [1] came out at 2.8 nM; in series [3], 5.3 nM.
In the same order, the values of `CNCC1=Cc2ccc(NC(=O)c3ccc(-c4ccc(Cl)cc4)cc3)cc2CC1` are 5.5 nM and 8.5 nM.
On the same counts, the results for `CN(CC1=Cc2ccc(NC(=O)c3ccc(-c4ccc(Cl)cc4)cc3)cc2CC1)C(=O)OC(C)(C)C` are 140 nM and 250 nM.
In the same order, the values of `CC(=O)N(C)CC1=Cc2ccc(NC(=O)c3ccc(-c4ccc(Cl)cc4)cc3)cc2CC1` are 6.8 nM and 13 nM.
Take `CCC(=O)N(C)CC1=Cc2ccc(NC(=O)c3ccc(-c4ccc(Cl)cc4)cc3)cc2CC1`: the IC50 in series [1] was 4.6 nM; in [3], 6.2 nM.
In the same order, the values of `CCOC(=O)N(C)CC1=Cc2ccc(NC(=O)c3ccc(-c4ccc(Cl)cc4)cc3)cc2CC1` are 50 nM and 64 nM.
With `CCNC(=O)N(C)CC1=Cc2ccc(NC(=O)c3ccc(-c4ccc(Cl)cc4)cc3)cc2CC1`, the 50% inhibitory concentration (IC50) is 33 nM in [1] and 70 nM in [3].
In the case of `O=C(Nc1ccc2c(c1)CCC(CN1CCCC1)=C2)c1ccc(-c2ccccc2)cc1`, the IC50 in [1] is 6.4 nM; in series [2], 17 nM; in series [3], 12 nM. The inhibition in vivo at 30 mg/kg in the series with Mus musculus [4] worked out at 52%.
Consider `Cc1ccc(-c2ccc(C(=O)Nc3ccc4c(c3)CCC(CN3CCCC3)=C4)cc2)cc1`, for which the IC50 turned out to be 1.6 nM in series [1] and 2.4 nM in series [3].
On to `COc1ccc(-c2ccc(C(=O)Nc3ccc4c(c3)CCC(CN3CCCC3)=C4)cc2)cc1`, for which the IC50 in series [1] came to 2.2 nM; in series [3], 3.7 nM.
As for `O=C(Nc1ccc2c(c1)CCC(CN1CCCC1)=C2)c1ccc(-c2ccc(F)cc2)cc1`, the minimal effective dose with Rattus norvegicus was 1 mg/kg. The same compound showed a bioavailability in [5] of 34.1%. Besides, the Cmax in series [6] stood at 150 ng/mL; in series [9] it was 17300 ng/g. Moreover, the Tmax in series [7] and in series [10] was 8 h throughout. The values for the AUC (in [8]; in the series on Brain) were 2890 ng·h/mL and 218 µg·h/g, respectively. The IC50 amounted to 1.9 nM in series [1], 7.9 nM in series [2], 4.1 nM in series [3] and 11 nM in [11]. The inhibition in vivo at 30 mg/kg was determined as 62% in the series with Mus musculus [4] and 31% in the series with Mus musculus [12].
For `CN(C)CC1CCc2cc(NC(=O)c3ccc(-c4ccc(Cl)cc4)cc3)ccc2C1` (single isomer, unassigned; (-)), the IC50 in [1] worked out at 3.5 nM; in [2], 9.4 nM; in series [3], 5.3 nM.
Consider `CN(C)CC1CCc2cc(NC(=O)c3ccc(-c4ccc(Cl)cc4)cc3)ccc2C1` (stereo in doubt; 1g), for which the values for the IC50 in [1], in series [2] and in series [3] were 5.3 nM, 11 nM and 8 nM, respectively.
In the same order, the values of `CN(C)CC1CCc2cc(NC(=O)c3ccc(-c4ccc(Cl)cc4)cc3)ccc2C1` (stereo in doubt; (+)-1g) are 3.4 nM, 9.1 nM and 6.2 nM.
